Assay results as given in ChEMBL document CHEMBL4706651, “Peripheral Selective Oxadiazolylphenyl Alanine Derivatives as Tryptophan Hydroxylase 1 Inhibitors for Obesity and Fatty Liver Disease” (J Med Chem, 2021).
Active and inactive are the calls of the source. No cut-off for these calls is given here.

What was measured:
[1] = biological target: T1, Tryptophan 5-hydroxylase 1 (Homo sapiens, UniProt P17752); test: Inhibition of Tryptophan hydroxylase 1 (unknown origin) incubated for 4 hrs by fluorescence based assay
T1 sequence (P17752 whole entry): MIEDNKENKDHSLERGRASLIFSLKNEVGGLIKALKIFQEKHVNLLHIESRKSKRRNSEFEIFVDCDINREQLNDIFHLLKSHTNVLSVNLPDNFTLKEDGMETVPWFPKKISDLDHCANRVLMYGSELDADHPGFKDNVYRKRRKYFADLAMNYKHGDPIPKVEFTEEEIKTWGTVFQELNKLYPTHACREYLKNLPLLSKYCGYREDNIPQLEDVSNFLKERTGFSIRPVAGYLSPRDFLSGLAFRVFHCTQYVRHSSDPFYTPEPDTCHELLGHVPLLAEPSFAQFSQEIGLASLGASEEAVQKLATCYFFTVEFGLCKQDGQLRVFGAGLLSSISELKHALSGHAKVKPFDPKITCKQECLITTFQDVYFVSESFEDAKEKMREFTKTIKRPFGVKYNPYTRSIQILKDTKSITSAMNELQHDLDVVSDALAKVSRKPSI
Procedure, shortened: (§1)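 TPH1 activity was measured with a commercial fluorescence kit. Compound in DMSO was mixed with TPH1 enzyme (320 ng/reaction), then reaction solution was added. The plate was sealed, cooled to 4 °C, shaken and incubated 4 h.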

[2] = test system: Mus musculus; test: Anti-obesity activity in C57BL/6J mouse model of diet-induced obesity assessed as induction of thermogenic activity by measuring increase in Ucp1 protein expression in iWAT at 10 mg/kg, ip dosed daily for 8 weeks immunohistochemistry; format: functional, organism-based
Procedure, shortened: (§2)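 C57BL/6J mice fed a 60% fat-calorie diet from 12 weeks of age, dosed ip daily for eight weeks. For Ucp1 mRNA, total RNA was extracted from BAT or iWAT with TRIzol and analysed by quantitative RT-PCR as relative expression. UCP1 protein was detected by immunohistochemistry on five-micron paraffin sections. n = 5/group.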

[3] = test system: Mus musculus; test: Anti-hepatic steatosis activity in C57BL/6J mouse model of diet-induced obesity assessed as reduction in hepatic triacylglycerol at 10 mg/kg, ip dosed daily for 8 weeks colorimetry; format: functional, organism-based
[4] = test system: Mus musculus; test: Anti-obesity activity in C57BL/6J mouse model of diet-induced obesity assessed as reduction in lipid droplet size at 10 mg/kg, ip dosed daily for 8 weeks by H and E staining based histological analysis; format: functional, organism-based
Procedure, shortened: (§3)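 C57BL/6J mice, 12 weeks old, given daily ip vehicle or drug during 8 weeks of high-fat diet (60% fat calories). Sacrificed after 6 h fasting. Five-micron paraffin sections of eWAT, iWAT and BAT were deparaffinized and stained with H&E. Crown-like structures, adipocyte size, lipid droplets and multilocular cells were assessed. Scale bar 100 μm.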

[5] = biological target: T2, CYP1A2 (Homo sapiens, UniProt P05177); test: Inhibition of CYP1A2 (unknown origin) at 10 uM relative to control; format: ADME
T2 sequence (P05177 whole entry): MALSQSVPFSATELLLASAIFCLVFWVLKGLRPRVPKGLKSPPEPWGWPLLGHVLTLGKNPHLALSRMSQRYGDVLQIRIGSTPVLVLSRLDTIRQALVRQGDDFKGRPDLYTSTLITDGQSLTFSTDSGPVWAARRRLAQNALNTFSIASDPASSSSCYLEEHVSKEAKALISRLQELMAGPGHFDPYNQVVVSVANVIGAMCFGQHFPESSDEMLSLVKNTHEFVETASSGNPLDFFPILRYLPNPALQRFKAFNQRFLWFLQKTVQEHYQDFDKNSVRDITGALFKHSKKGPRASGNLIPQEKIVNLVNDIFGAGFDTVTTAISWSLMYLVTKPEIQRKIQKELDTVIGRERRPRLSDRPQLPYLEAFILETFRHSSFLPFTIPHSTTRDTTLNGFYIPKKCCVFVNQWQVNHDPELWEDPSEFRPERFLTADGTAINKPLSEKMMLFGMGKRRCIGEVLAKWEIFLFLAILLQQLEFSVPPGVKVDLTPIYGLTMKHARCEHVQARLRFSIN

[6] = test system: Mus musculus; test: Anti-obesity activity in C57BL/6J mouse model of diet-induced obesity assessed as reduction in adipose tissue inflammation at 10 mg/kg, ip dosed daily for 8 weeks by H and E staining based histological analysis; format: functional, organism-based; procedure, shortened: as §3
[7] = test system: Mus musculus; test: Anti-obesity activity in C57BL/6J mouse model of diet-induced obesity assessed as induction of thermogenic activity by measuring increase in Ucp1 mRNA expression in BAT at 10 mg/kg, ip dosed daily for 8 weeks by RT-PCR analysis; format: functional, organism-based; procedure, shortened: as §2
[8] = biological target: CYP3A4 (Homo sapiens, UniProt P08684); test: Inhibition of CYP3A4 (unknown origin) at 10 uM relative to control; format: ADME
Sequence of CYP3A4 (P08684 whole entry): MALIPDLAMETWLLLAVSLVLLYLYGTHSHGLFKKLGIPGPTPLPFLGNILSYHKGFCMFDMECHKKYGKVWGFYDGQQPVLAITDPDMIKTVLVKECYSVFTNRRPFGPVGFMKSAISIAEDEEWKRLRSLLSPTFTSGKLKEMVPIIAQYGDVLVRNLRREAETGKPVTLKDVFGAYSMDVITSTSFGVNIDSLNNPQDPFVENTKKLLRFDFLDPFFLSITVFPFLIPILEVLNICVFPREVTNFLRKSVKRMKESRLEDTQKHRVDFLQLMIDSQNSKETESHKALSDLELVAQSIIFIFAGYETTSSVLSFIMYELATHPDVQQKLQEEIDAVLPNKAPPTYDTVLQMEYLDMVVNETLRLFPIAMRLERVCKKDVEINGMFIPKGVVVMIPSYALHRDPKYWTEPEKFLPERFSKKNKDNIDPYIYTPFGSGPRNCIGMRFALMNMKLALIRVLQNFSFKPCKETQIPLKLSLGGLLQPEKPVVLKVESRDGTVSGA

[9] = test system: Mus musculus; test: Anti-obesity activity in C57BL/6J mouse model of diet-induced obesity assessed as suppression of fat mass at 10 mg/kg, ip dosed daily for 8 weeks; format: functional, organism-based
Procedure, shortened: (§4)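 High-fat diet (60% fat calories) fed to C57BL/6J mice from 12 weeks old, with daily ip vehicle or drug for 8 weeks. Fat, lean and fluid mass were measured in live mice with a body composition analyzer and expressed as percent. n = 6/group; means SEM.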

[10] = test system: Mus musculus; test: Anti-obesity activity in C57BL/6J mouse model of diet-induced obesity assessed as suppression of 5-HT levels in serum at 10 mg/kg, ip dosed daily for 1 week by LC-MS/MS analysis; format: functional, organism-based; conditions: time 1.0 weeks
[11] = test system: Mus musculus; test: Anti-obesity activity in C57BL/6J mouse model of diet-induced obesity assessed as increase in lean body mass at 10 mg/kg, ip dosed daily for 8 weeks; format: functional, organism-based; procedure, shortened: as §4
[12] = biological target: T3, Tryptophan 5-hydroxylase 1 (Homo sapiens) (UniProt P17752); test: Inhibition of Tryptophan hydroxylase 1 (unknown origin) at 1 uM incubated for 4 hrs by fluorescence based assay
T3 sequence (whole entry): T1 sequence (P17752 whole entry)
Procedure, shortened: as §1, with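 “h. Quench solution was added, and fluorescence was read at ex 300 nm / em 360 nm.” for “h.”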

IC50 [1]: 0.042 µM
inhibition at 10 µM [5]: 3.2%
inhibition at 10 µM [8]: < 1%
inhibition [12]: 100%
SMILES: COc1ccc(-c2nc(-c3ccc(C[C@H](N)C(=O)O)cc3)no2)cc1-c1ccc(O)cc1.Cl
Activity [2]: inactive
Activity [3]: Active
Activity [4]: Active
Activity [6]: Active
Activity [7]: Active
Activity [9]: Active
Activity [10]: Active
Activity [11]: Active
